Experimental data published in ChEMBL document CHEMBL3822380, “Simple avarone mimetics as selective agents against multidrug resistant cancer cells” (Eur J Med Chem, 2016).
≈ marks a conversion by molar mass, not a printed value. Calls of active or inactive are those of the source.

How the values were obtained:
Pseudomonas aeruginosa = experiment: Antibacterial activity against Pseudomonas aeruginosa ATCC 9027 by broth microdilution method; type: functional
Procedure, shortened: (§1)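 Broth microdilution per NCCLS. Compounds dissolved in DMSO as 10 mg/mL stock, diluted in Mueller Hinton broth (bacteria) or Sabouraud dextrose broth (fungi). Amikacin served as the positive control for bacteria and nystatin for fungi.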

Kocuria rhizophila = experiment: Antibacterial activity against Kocuria rhizophila ATCC 9341 by broth microdilution method; type: functional; conditions: DC2201; procedure, shortened: as §1
Escherichia coli = experiment: Antibacterial activity against Escherichia coli ATCC 25922 by broth microdilution method; type: functional; procedure, shortened: as §1
Candida albicans = experiment: Antifungal activity against Candida albicans ATCC 10231 by broth microdilution method; type: functional; procedure, shortened: as §1
Micrococcus luteus [1] = experiment: Antibacterial activity against Micrococcus luteus ATCC 4698 by broth microdilution method; type: functional; conditions: NCTC 2665; procedure, shortened: as §1
NCI-H460 [2] = experiment: Cytotoxicity against human NCI-H460 cells after 72 hrs by MTT assay; type: functional, cell-based; conditions: NCI-H460, 72 h
Procedure, shortened: (§2)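 Seeding in 96-well plates at 1000 (NCI-H460), 2000 (NCI-H460/R) or 4000 (HaCaT) cells/well, treated after 24 h for 72 h. MTT at 0.4 mg/mL final, 4 h at 37 °C. Formazan dissolved in DMSO, absorbance read at 540 nm. Inhibition % = (1 − A treated/A untreated)×100. IC30 and IC50 obtained by linear regression.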

Micrococcus luteus [3] = experiment: Antibacterial activity against Micrococcus luteus ATCC 10240 by broth microdilution method; type: functional; procedure, shortened: as §1
NCI-H460 [4] = experiment: Cytotoxicity against multidrug resistant human NCI-H460 cells after 72 hrs by MTT assay; type: functional, cell-based; conditions: NCI-H460, 72 h; procedure, shortened: as §2
Bacillus spizizenii = experiment: Antibacterial activity against Bacillus subtilis ATCC 6633 by broth microdilution method; type: functional; procedure, shortened: as §1
Salmonella enteritidis = experiment: Antibacterial activity against Salmonella enterica subsp. enterica serovar Enteritidis ATCC 13076 by broth microdilution method; type: functional; procedure, shortened: as §1
Proteus hauseri = experiment: Antibacterial activity against Proteus hauseri ATCC 13315 by broth microdilution method; type: functional; procedure, shortened: as §1
Aspergillus brasiliensis = experiment: Antifungal activity against Aspergillus brasiliensis ATCC 16404 by broth microdilution method; type: functional; procedure, shortened: as §1
Saccharomyces cerevisiae = experiment: Antifungal activity against Saccharomyces cerevisiae ATCC 9763 by broth microdilution method; type: functional; procedure, shortened: as §1
HaCaT [5] = experiment: Cytotoxicity against human HaCaT cells after 72 hrs by MTT assay; type: cell-based; conditions: for IC50: Homo sapiens, HaCaT; for IC30: human, hacat; procedure, shortened: as §2
Staphylococcus aureus = experiment: Antibacterial activity against Staphylococcus aureus ATCC 6538 by broth microdilution method; type: functional; procedure, shortened: as §1
Clostridium sporogenes = experiment: Antibacterial activity against Clostridium sporogenes ATCC 19404 by broth microdilution method; type: functional; procedure, shortened: as §1
[6] = Selectivity ratio of IC30/IC50 for human HaCaT cells to IC30/IC50 for multidrug resistant human NCI-H460 cells; type: ADME, cell-based; conditions: HaCaT cells versus multidrug resistant NCI-H460 cells
Procedure, shortened: (§3)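 Fold threshold of 1.5 used to call selectivity to cancer cells, resistance, or selectivity to MDR cells.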

[7] = Selectivity ratio of IC30/IC50 for human HaCaT cells to IC30/IC50 for human NCI-H460 cells; type: ADME, cell-based; conditions: HaCaT cells versus NCI-H460 cells; procedure, shortened: as §3
NCI-H460 [8] = experiment: Selectivity ratio of IC30/IC50 for human NCI-H460 cells to IC30/IC50 for multidrug resistant human NCI-H460 cells; type: functional; procedure, shortened: as §3
HaCaT [9] = experiment: Induction of apoptosis in human HaCaT cells assessed as late apoptotic/necrotic cells at 25 uM after 72 hrs by annexin-V/propidium iodide staining-based flow cytometric analysis (reference value: 0.2%); type: cell-based
NCI-H460 [10] = experiment: Induction of apoptosis in human NCI-H460 cells assessed as early apoptotic cells at 25 uM after 72 hrs by annexin-V/propidium iodide staining-based flow cytometric analysis (reference value: 0.3%); type: functional
NCI-H460 [11] = experiment: Induction of superoxide anion generation in multidrug resistant human NCI-H460 cells at 25 uM after 72 hrs by DHE staining-based flow cytometric analysis relative to control; type: functional, cell-based
Procedure, shortened: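 Seeded as for cell death (50,000 or 100,000 cells/well), treated 72 h at 25 µM, with CDDP 5 µM as control. Adherent cells trypsinized and loaded with 1 µM DHE for 30 min at 37 °C in the dark, then washed twice in PBS. Flow cytometry at ex 488/em 585 nm (FL2-H). Mean fluorescence intensity corrected for autofluorescence and compared with untreated control.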

NCI-H460 [12] = experiment: Induction of apoptosis in human NCI-H460 cells assessed as dead cells at 25 uM after 72 hrs by annexin-V/propidium iodide staining-based flow cytometric analysis (reference value: 1.2%); type: functional
NCI-H460 [13] = experiment: Induction of apoptosis in human NCI-H460 cells assessed as late apoptotic/necrotic cells at 25 uM after 72 hrs by annexin-V/propidium iodide staining-based flow cytometric analysis (reference value: 0.2%); type: functional
NCI-H460 [14] = experiment: Induction of apoptosis in multidrug resistant human NCI-H460 cells assessed as live cells at 25 uM after 72 hrs by annexin-V/propidium iodide staining-based flow cytometric analysis (reference value: 96.4%); type: functional
HaCaT [15] = experiment: Induction of apoptosis in human HaCaT cells assessed as dead cells at 25 uM after 72 hrs by annexin-V/propidium iodide staining-based flow cytometric analysis (reference value: 2.8%); type: cell-based
[16] = Induction of apoptosis in human HaCaT cells assessed as live cells at 25 uM after 72 hrs by annexin-V/propidium iodide staining-based flow cytometric analysis (reference value: 96.8%); type: cell-based; conditions: read-out: Activity
HaCaT [17] = experiment: Induction of apoptosis in human HaCaT cells assessed as early apoptotic cells at 25 uM after 72 hrs by annexin-V/propidium iodide staining-based flow cytometric analysis (reference value: 0.2%); type: cell-based
NCI-H460 [18] = experiment: Induction of apoptosis in multidrug resistant human NCI-H460 cells assessed as dead cells at 25 uM after 72 hrs by annexin-V/propidium iodide staining-based flow cytometric analysis (reference value: 1.5%); type: functional
NCI-H460 [19] = experiment: Induction of apoptosis in human NCI-H460 cells assessed as live cells at 25 uM after 72 hrs by annexin-V/propidium iodide staining-based flow cytometric analysis (reference value: 98.3%); type: functional
NCI-H460 [20] = experiment: Induction of apoptosis in multidrug resistant human NCI-H460 cells assessed as early apoptotic cells at 25 uM after 72 hrs by annexin-V/propidium iodide staining-based flow cytometric analysis (reference value: 1.1%); type: functional
NCI-H460 [21] = experiment: Induction of apoptosis in multidrug resistant human NCI-H460 cells assessed as late apoptotic/necrotic cells at 25 uM after 72 hrs by annexin-V/propidium iodide staining-based flow cytometric analysis (reference value: 1%); type: functional

SMILES	MIC (Pseudomonas aeruginosa) [µM]	MIC (Kocuria rhizophila) [µM]	MIC (Escherichia coli) [µM]	MIC (Candida albicans) [µM]	MIC (Micrococcus luteus [1]) [µM]	MIC (Micrococcus luteus [3]) [µM]	MIC (Bacillus spizizenii) [µM]	MIC (Salmonella enteritidis) [µM]	MIC (Proteus hauseri) [µM]	MIC (Aspergillus brasiliensis) [µM]	MIC (Saccharomyces cerevisiae) [µM]	MIC (Staphylococcus aureus) [µM]	MIC (Clostridium sporogenes) [µM]	IC30 (NCI-H460 [2]) [µM]	IC50 (NCI-H460 [2]) [µM]	IC30 (NCI-H460 [4]) [µM]	IC50 (NCI-H460 [4]) [µM]	IC50 (HaCaT [5]) [µM]	IC30 (HaCaT [5]) [µM]	selectivity ratio [6]	other results
CCNC1=CC(=O)C(C(C)(C)C)=CC1=O	3020 (≈ 626 µg/mL)	758 (≈ 157 µg/mL)	188 (≈ 39 µg/mL)	1510 (≈ 313 µg/mL)	1510 (≈ 313 µg/mL)	48 (≈ 9.95 µg/mL)	1510 (≈ 313 µg/mL)	758 (≈ 157 µg/mL)	1510 (≈ 313 µg/mL)	381 (≈ 79 µg/mL)	3020 (≈ 626 µg/mL)	96 (≈ 19.9 µg/mL)	1510 (≈ 313 µg/mL)	45	64	45	65	75	50	–	–
CCCCNC1=CC(=O)C(C[C@]2(C)[C@@H](C)CC[C@]3(C)C(C)=CCC[C@@H]23)=CC1=O	–	–	–	–	–	–	–	–	–	–	–	–	–	91	> 100	24	> 100	> 100	86	≤ 1.5	selectivity ratio [7]: ≤ 1.5; selectivity ratio (NCI-H460 [8]): <=1.5
CNC1=CC(=O)C=C(C(C)(C)C)C1=O	3240 (≈ 626 µg/mL)	813 (≈ 157 µg/mL)	202 (≈ 39 µg/mL)	1620 (≈ 313 µg/mL)	1620 (≈ 313 µg/mL)	202 (≈ 39 µg/mL)	1620 (≈ 313 µg/mL)	1620 (≈ 313 µg/mL)	1620 (≈ 313 µg/mL)	103 (≈ 19.9 µg/mL)	3240 (≈ 626 µg/mL)	51 (≈ 9.86 µg/mL)	1620 (≈ 313 µg/mL)	14	25	15	23	10	8	–	–
CC(C)(C)C1=CC(=O)C(NCCc2ccccc2)=CC1=O	2210 (≈ 626 µg/mL)	2210 (≈ 626 µg/mL)	–	2210 (≈ 626 µg/mL)	2210 (≈ 626 µg/mL)	4420 (≈ 1250 µg/mL)	4420 (≈ 1250 µg/mL)	4420 (≈ 1250 µg/mL)	2210 (≈ 626 µg/mL)	1110 (≈ 313 µg/mL)	2210 (≈ 626 µg/mL)	–	2210 (≈ 626 µg/mL)	17	35	11	33	> 100	> 100	≤ 1.5	Activity (HaCaT [9]): 1.7%; Activity (NCI-H460 [10]): 0.8%; Activity (NCI-H460 [11]): inactive; Activity (NCI-H460 [12]): 13%; selectivity ratio [7]: ≤ 1.5; Activity (NCI-H460 [13]): 5.4%; Activity (NCI-H460 [14]): 81%; Activity (HaCaT [15]): 8.3%; viability at 72 h, 25 µM [16]: 89.2%; Activity (HaCaT [17]): 0.8%; Activity (NCI-H460 [18]): 14.1%; Activity (NCI-H460 [19]): 80.8%; Activity (NCI-H460 [20]): 1.3%; Activity (NCI-H460 [21]): 3.6%

More lines, main results first:

MIC (Pseudomonas aeruginosa) [µM]	MIC (Kocuria rhizophila) [µM]	MIC (Escherichia coli) [µM]	MIC (Candida albicans) [µM]	MIC (Micrococcus luteus [1]) [µM]	MIC (Micrococcus luteus [3]) [µM]	MIC (Bacillus spizizenii) [µM]	MIC (Salmonella enteritidis) [µM]	MIC (Proteus hauseri) [µM]	MIC (Aspergillus brasiliensis) [µM]	MIC (Saccharomyces cerevisiae) [µM]	MIC (Staphylococcus aureus) [µM]	MIC (Clostridium sporogenes) [µM]	SMILES	IC30 (NCI-H460 [2]) [µM]	IC50 (NCI-H460 [2]) [µM]	IC30 (NCI-H460 [4]) [µM]	IC50 (NCI-H460 [4]) [µM]	IC50 (HaCaT [5]) [µM]	IC30 (HaCaT [5]) [µM]	selectivity ratio [6]	other results
620 (≈ 146 µg/mL)	–	9 (≈ 2.12 µg/mL)	77 (≈ 18.1 µg/mL)	154 (≈ 36.2 µg/mL)	9 (≈ 2.12 µg/mL)	1240 (≈ 291 µg/mL)	620 (≈ 146 µg/mL)	–	620 (≈ 146 µg/mL)	154 (≈ 36.2 µg/mL)	9 (≈ 2.12 µg/mL)	1240 (≈ 291 µg/mL)	CCCCNC1=CC(=O)C=C(C(C)(C)C)C1=O	4	14	4	13	11	7	–	–
85 (≈ 49.8 µg/mL)	3 (≈ 1.76 µg/mL)	9 (≈ 5.27 µg/mL)	–	3 (≈ 1.76 µg/mL)	14 (≈ 8.2 µg/mL)	72 (≈ 42.2 µg/mL)	14 (≈ 8.2 µg/mL)	12 (≈ 7.03 µg/mL)	–	–	19 (≈ 11.1 µg/mL)	26 (≈ 15.2 µg/mL)	NCC[C@H](O)C(=O)N[C@@H]1C[C@H](N)[C@@H](O[C@H]2O[C@H](CN)[C@@H](O)[C@H](O)[C@H]2O)[C@H](O)[C@H]1O[C@H]1O[C@H](CO)[C@@H](O)[C@H](N)[C@H]1O [AMIKACIN]	–	–	–	–	–	–	–	–
